Most compounds without a hit are left out; they make up all but 1.5% or so of the library.
GalR3 antag = GalR3 antagonists in HEK293 cells, primary screen, cell-based, fluorescence readout; Galanin receptor type 3 (Homo sapiens), O60755; HEK293 GalR3-CNG cAMP membrane potential fluorescence; galR3 body fused to GalR1 C-terminus; inhibition, % at 3 µM; 360,000 compounds, 0.44% hits; AID 651719, 2012;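 active = inhibition above the screen-wide average plus 3 SD, cut at about 13% in these data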;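 also: forskolin and galanin both at EC90 stimulate the cells; cAMP rise reported by CNG channel membrane potential dye signal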
Jurkat NFkB inh = inhibitors of induced NF-kB luciferase reporter, primary screen, TCR NF-kB activation inhibitor project, cell-based, luminescence, uHTS. Jurkat, PMA/ionomycin-induced NF-kB luciferase reporter. inhibition, % at 4 µM. 330,000 compounds, 0.53% hits; in the data active = inhibition above about 50%
NR2E3 ag-1 = NR2E3 agonists in two-hybrid cells, primary screen, cell-based, luminescence, CHO-S, Gal4-NCOR/VP16-NR2E3; Photoreceptor-specific nuclear receptor (Homo sapiens), Q9Y5X4; luciferase; inhibition of corepressor binding, % at 3.98 µM; 360,000 compounds, 0.35% hits; AID 602229, 2012;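 active = inhibition above the mean of all tested compounds plus 3 SD, cut at about 70% in these data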;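 also: higher means lower luciferase signal from less NR2E3 corepressor binding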
GASC-1 inh = inhibitors of GASC-1 histone demethylase, primary screen, biochemical, fluorescence, DELFIA europium | 330,000 compounds, 0.069% hits | GST-JMJD2C(1-420) H3K9me3 demethylation | inhibition, % at 2.35 µM;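 active = more than half of a compound's replicate wells show inhibition beyond 50%, single wells judged on their own value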;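 also: signal counts dimethyl H3K9 product captured on neutravidin plate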
Target sequence (Q9H3R0 1-420 limits assumed): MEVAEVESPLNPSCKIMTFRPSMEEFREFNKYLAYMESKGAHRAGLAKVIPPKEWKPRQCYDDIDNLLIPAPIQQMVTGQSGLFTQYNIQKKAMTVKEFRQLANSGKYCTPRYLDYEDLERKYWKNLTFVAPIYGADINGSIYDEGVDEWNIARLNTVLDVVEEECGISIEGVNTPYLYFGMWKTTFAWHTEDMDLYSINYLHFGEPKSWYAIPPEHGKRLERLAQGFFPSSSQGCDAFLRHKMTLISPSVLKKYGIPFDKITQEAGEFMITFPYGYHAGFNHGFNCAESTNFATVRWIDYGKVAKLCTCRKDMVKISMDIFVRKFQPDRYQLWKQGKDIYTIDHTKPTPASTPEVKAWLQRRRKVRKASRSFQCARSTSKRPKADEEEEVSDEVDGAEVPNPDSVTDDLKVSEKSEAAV
NR2E3 ag-2 = inhibitors of NR2E3-RetCOR corepressor binding, primary screen, NR2E3 agonist project, biochemical, TR-FRET, GST-NR2E3, biotin-RetCOR; Photoreceptor-specific nuclear receptor (Homo sapiens), Q9Y5X4; 1536-well; inhibition of corepressor binding, % at 4.78 µM; 320,000 compounds, 0.12% hits;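 active = percent inhibition above the cutoff of mean plus 3 SD of all tested compounds, set per screening campaign, cut at about 20% in these data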
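Material – GST-tagged NR2E3 plus biotinylated RetCOR corepressor · Quantity – NR2E3 fusion 1.35 nM · Times – 5 h incubation at 4 °C · Medium – pH 7.5 Tris-based buffer · Technique – TR-FRET, Eu(K)-anti-GST donor, streptavidin-D2 acceptor, ex 340, em 617/671 nm · Benchmarks – high control biotin, low control 0.6% DMSO · Format – 1536-well plates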
697 NFkB inh = inhibitors of PMA/ionomycin-induced NF-kB reporter, 697 cells, primary screen, B-cell NF-kB inhibitor project, cell-based, luminescence, uHTS. 697 B-cell NF-kB luciferase reporter, 16 h. inhibition, % at 4 µM. 330,000 compounds, 0.33% hits; in the data active = inhibition above about 35%
697 NFkB conf = PMA/ionomycin-induced NF-kB reporter inhibitors, 697 retest, confirmation, B-cell NF-kB inhibitor project, cell-based, luminescence, single concentration; shares compounds with 697 NFkB inh; 697 B-cell NF-kB luciferase, 16 h; inhibition, % at 4 µM; 2,000 compounds, 35% hits; AID 449746, 2010; in the data active = inhibition mostly above about 28%, no sharp cut-off; inactive = mostly below about 22%
A number is an active result; – = inactive; ? = inconclusive; · = no result shown.

SMILES	GalR3 antag	Jurkat NFkB inh	NR2E3 ag-1	GASC-1 inh	NR2E3 ag-2	697 NFkB inh	697 NFkB conf
OCC1CCCN(c2nc(CN3CCCCC3)nc3scc(-c4ccccc4)c23)C1 (stereo not drawn)	–	–	–	–	–	–	·
Cc1ccccc1/C(=N\S(=O)(=O)c1ccc(Br)cc1)Nc1ccccc1	–	·	–	·	·	·	·
C[C@H]1CN([C@@H](C)CO)C(=O)CCCn2nncc2CO[C@H]1CN(C)C(=O)C1CC1	–	·	–	·	·	·	·
CCOCCCNC(=S)N1CCC(C(=O)c2ccc3c(c2)OCCO3)CC1	–	–	–	–	–	101.4	–
Cc1cccc(C)c1NC(=O)C(CCc1ccccc1)N1CCN(CCN(C)C)CC1 (stereo not drawn)	–	·	·	·	·	·	·
CC(C)c1nc2oc3c(NCC4CCCO4)ncnc3c2c2c1CCC2 (stereo not drawn)	–	–	–	–	–	42.1	–
O=C(c1ccc(N2CCCC2)c([N+](=O)[O-])c1)N1CCc2ccccc2C1	–	–	–	–	–	37	–
CCN(CC)CC(=O)NCc1cc(-c2ccc(OC)cc2)no1	–	–	–	–	–	–	·
CCCNC(=O)c1ccc(C2SCC(=O)N2CCc2ccccc2)cc1 (stereo not drawn)	–	–	–	–	–	–	·
CC(=O)c1ccc(N2CCN(c3ccnc4cc(Cl)ccc34)CC2)cc1	–	–	–	–	–	42	–
O=C(COc1cccc2cccnc12)N/N=C/c1ccccc1O	–	–	–	–	–	–	·
O=[N+]([O-])c1ccccc1N/N=C\c1ccccc1Cl	–	–	–	–	–	–	·
O=C(COc1ccc(S(=O)(=O)NCc2ccccc2)cc1)NCc1cccnc1	–	–	–	–	·	–	·
Cc1cc(C)nc(SCC(=O)c2ccc(F)cc2)n1	–	–	–	–	–	–	·
Cn1nnnc1Sc1ncnc2scc(Br)c12	–	–	–	–	·	37	60
O=C1CN(CC(=O)Nc2cccc(Cl)c2Cl)c2ccccc2N1	–	–	–	–	–	–	·
COc1cc(Nc2nc3c(N)cc(C(F)(F)F)cc3nc2-c2ccccc2)cc(OC)c1OC	–	·	–	·	·	·	·
CCN(CC(=O)Nc1c(F)cccc1F)C(=O)c1cc([N+](=O)[O-])ccc1N1CCCCC1	–	–	–	–	–	35.3	43.7
COc1ccc(/C=N\NC(=O)c2sccc2C)cc1Cn1nc(C)cc1C	–	–	–	–	–	39.2	44.5
CSc1nc2c(c(=O)[nH]c(=O)n2C)n1Cc1ccc(Cl)cc1	–	–	–	–	–	–	·
O=C(CCl)Nc1ccc(-c2ccccc2)cc1	–	–	–	–	–	–	·
CCN(C(=O)CN1C(=O)NC(c2ccccc2)(c2ccc(C)c(C)c2)C1=O)C1CCCCC1 (stereo not drawn)	–	–	–	–	–	44.0	27.4
Cc1c(NC(=O)c2cc3ccccc3o2)cccc1-n1cnnn1	–	·	–	·	·	·	·
O=C(c1ccco1)N1CCN(c2ncnc3c2[nH]c2ccccc23)CC1	·	–	·	–	·	36.3	–
Cc1cc(N2CCN(C(=O)OC(C)(C)C)C[C@H]2C)ccc1Br	–	·	·	·	·	·	·
SMILES	GalR3 antag	Jurkat NFkB inh	NR2E3 ag-1	GASC-1 inh	NR2E3 ag-2	697 NFkB inh	697 NFkB conf
CC1=CC(C)(C)Nc2ccc(OC(=O)c3cccnc3)cc21	–	–	–	–	–	66.3	61.9
COc1cc(/C=N/Nc2nc(Nc3ccccc3)nc(N3CCOCC3)n2)ccc1OC(=O)c1ccco1	–	–	–	–	–	48.9	38.7
O=C(C[C@@H]1CC[C@H](NC(=O)Cc2ccccn2)[C@@H](CO)O1)NCCc1ccccc1	–	·	·	·	·	·	·
CC(=O)NCCC(=O)Nc1cc(S(=O)(=O)N2CCCCC2)ccc1Oc1ccccc1	–	–	–	–	–	–	·
O=C(N/N=C(\CC(=O)c1cccs1)C(F)(F)F)c1ccncc1	–	–	–	–	–	–	–
Cc1ccc(/C(N)=N/OC(=O)CCC2CCCCC2)cc1	–	–	–	–	–	–	·
O=C1C(c2ccnc3ccccc23)=C(O)c2ccccc21	–	–	–	–	–	–	–
CCn1c(=O)cc(SCC(=O)N2CCOCC2)c2ccccc21	–	–	–	–	–	42	45
Cc1cccc(/C=N/NC(=O)c2ccc3c(c2)OCCO3)c1O	–	–	–	?	–	–	–
Cc1ccc(S(=O)(=O)Nc2cccc3ncccc23)cc1	–	–	–	–	–	–	·
COc1ccc(S(=O)(=O)Nc2ccc(N(C)C(C)=O)cc2)cc1	–	–	–	–	–	37	–
CCn1cc(C(=O)O)c(=O)c2cnc(N3CCN(C(=S)NC(=O)c4ccc(Br)cc4)CC3)nc21	·	–	·	–	–	83.6	26.4
Cn1c(=O)oc2cc(S(=O)(=O)N3CCc4ccccc43)ccc21	–	–	–	–	–	–	·
Cc1cc(C(=O)OCC(=O)Nc2ccccc2C#N)c(C)o1	–	–	–	·	·	–	·
CN1N=C2c3ccccc3CCCC2C1c1ccc(F)cc1 (stereo not drawn)	–	–	–	–	–	–	·
CCC[C@H]1CN(c2ccccc2)C(=O)[C@@H]1CC(=O)Nc1ccc(Br)cc1	–	·	–	·	·	·	·
CCN(CC)C1=CC(=[N+]2CCCC2)CC(C)(C)C1	–	–	–	–	–	–	·
COc1ccc2nc(NC(=O)c3ccccc3O)sc2c1	–	–	–	–	–	–	–
COc1ccc(/C=C2\NC(=O)C(C=NCc3ccccc3)=C2O)cc1	–	–	–	–	–	–	·
Cc1ccc(C)c(N2CCN(S(=O)(=O)c3ccc4c(c3)CC(C)N4C(=O)C3CC3)CC2)c1 (stereo not drawn)	–	–	–	–	–	–	·
O=[N+]([O-])c1cc([N+](=O)[O-])c(Oc2cc(F)ccc2F)cc1NN1CCCCC1	–	–	–	–	–	–	·
CC(C)(C)C(=O)N1CCN(c2ccnc3cc(Cl)ccc23)CC1	–	–	–	–	–	–	·
CCn1c(=O)c2cc(C(=O)NCc3cccs3)sc2c2ccccc21	·	–	–	–	–	39	36
COC(=O)Cn1ncc(N2CC(C)OC(C)C2)c(Cl)c1=O (stereo not drawn)	–	–	–	–	–	–	·
Nc1ccc(Cc2nc3cc4ccccc4cc3[nH]2)cc1	–	–	·	–	–	–	–
O=C(Nc1cccc(Cl)c1)Nc1ccccc1C(=O)O	–	–	–	–	–	–	–
